Data reported in ChEMBL document CHEMBL4622914, “Development of a bioavailable boron-containing PI-103 Bioisostere, PI-103BE” (Bioorg Med Chem Lett, 2020).

Assays:
[1] = Cmax in ovariectomized nu/nu mouse assessed (3-(4-morpholinopyrido [3',2':4,5] furo [3,2-d] pyrimidin-2-yl)phenyl)boronic acid at 10 mg/kg, po measured upto 24 hrs by UHPLC-MS analysis; format: ADME, organism-based; design: dose 10 mg/kg, route oral; conditions: in vivo
Summary of the method: (§1)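 Female ovariectomized Nu/Nu mice, 4–6 weeks old, n = 5 per group. Single 10 mg/kg oral gavage in 5% DMSO/40% PEG 400/55% saline. Orbital-sinus blood was taken at 0.5, 1, 3, 8 and 24 h, one sampling per group, into EDTA. Plasma was spun at 4 °C and stored at −80 °C. The prodrug's boronic acid metabolite and phenol were quantified by C18 UHPLC–TSQ MS/MS with an acetonitrile/water 0.05% formic acid gradient.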

[2] = Cmax in ovariectomized nu/nu mouse assessed (3-(4-morpholinopyrido [3',2':4,5] furo [3,2-d] pyrimidin-2-yl)phenyl)boronic acid at 10 mg/kg, ip measured upto 24 hrs by UHPLC-MS analysis; format: ADME, organism-based; design: dose 10 mg/kg, route intraperitoneal; conditions: in vivo
PC-3 = assay: Antiproliferative activity against human PC3 cells assessed as reduction in cell viability incubated for 4 days by coulter counter method; format: functional, cell-based; conditions: PC-3, 96 h
Summary of the method: (§2)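 Cells seeded at 50,000 per well in DMEM with 5% FBS, exposed to six concentrations of compound for 4 days; DMSO as vehicle control. Cell numbers counted on a Coulter counter; survival ratio = treated/vehicle cell count. IC50 taken from dose-response curves. Triplicate experiments, mean ± SD.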

[3] = Tmax in ovariectomized nu/nu mouse assessed 3-(4-morpholinopyrido [3',2':4,5] furo [3,2-d] pyrimidin-2-yl)phenol at 10 mg/kg, ip measured upto 24 hrs by UHPLC-MS analysis; format: ADME, organism-based; conditions: in vivo
[4] = Drug concentration in ovariectomized nu/nu mouse plasma assessed 3-(4-morpholinopyrido [3',2':4,5] furo [3,2-d] pyrimidin-2-yl)phenol at 10 mg/kg, ip measured after 8 hrs by UHPLC-MS analysis; format: ADME, organism-based; conditions: in vivo
[5] = Tmax in ovariectomized nu/nu mouse assessed 3-(4-morpholinopyrido [3',2':4,5] furo [3,2-d] pyrimidin-2-yl)phenol at 10 mg/kg, po measured upto 24 hrs by UHPLC-MS analysis; format: ADME, organism-based; conditions: in vivo; summary of the method: as §1
[6] = Drug concentration in ovariectomized nu/nu mouse plasma assessed (3-(4-morpholinopyrido [3',2':4,5] furo [3,2-d] pyrimidin-2-yl)phenyl)boronic acid at 10 mg/kg, po measured after 8 hrs by UHPLC-MS analysis; format: ADME, organism-based; conditions: in vivo; summary of the method: as §1
[7] = Half life in ovariectomized nu/nu mouse assessed (3-(4-morpholinopyrido [3',2':4,5] furo [3,2-d] pyrimidin-2-yl)phenyl)boronic acid at 10 mg/kg, po measured upto 24 hrs by UHPLC-MS analysis; format: ADME, organism-based; conditions: in vivo; summary of the method: as §1
[8] = Tmax in ovariectomized nu/nu mouse assessed (3-(4-morpholinopyrido [3',2':4,5] furo [3,2-d] pyrimidin-2-yl)phenyl)boronic acid at 10 mg/kg, po measured upto 24 hrs by UHPLC-MS analysis; format: ADME, organism-based; conditions: in vivo; summary of the method: as §1
[9] = Drug concentration in ovariectomized nu/nu mouse plasma assessed 3-(4-morpholinopyrido [3',2':4,5] furo [3,2-d] pyrimidin-2-yl)phenol at 10 mg/kg, ip measured after 3 hrs by UHPLC-MS analysis; format: ADME, organism-based; conditions: in vivo
[10] = Stability of compound in cell culture medium assessed as compound hydrolysis measured after 8 hrs; format: physicochemical
[11] = Drug concentration in ovariectomized nu/nu mouse plasma assessed 3-(4-morpholinopyrido [3',2':4,5] furo [3,2-d] pyrimidin-2-yl)phenol at 10 mg/kg, po measured after 24 hrs by UHPLC-MS analysis; format: ADME, organism-based; conditions: in vivo; summary of the method: as §1
MDA-MB-231 = assay: Antiproliferative activity against human MDA-MB-231 cells assessed as reduction in cell viability incubated for 4 days by coulter counter method; format: functional, cell-based; conditions: MDA-MB-231, 96 h
Summary of the method: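 Cancer cells were seeded at 50,000 per well in DMEM with 5% FBS. They were exposed to six compound doses for 4 days, with DMSO as vehicle control and a reference inhibitor as positive control. Cells were counted by Coulter counter. Survival ratio is treated cell number over vehicle cell number. IC50 was taken from dose–response curves. Triplicate experiments.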

[12] = AUC in ovariectomized nu/nu mouse assessed (3-(4-morpholinopyrido [3',2':4,5] furo [3,2-d] pyrimidin-2-yl)phenyl)boronic acid at 10 mg/kg, ip measured upto 24 hrs by UHPLC-MS analysis; format: ADME, organism-based; design: time < 24 hr, dose 10 mg/kg, route intraperitoneal; conditions: in vivo
[13] = Drug concentration in ovariectomized nu/nu mouse plasma assessed 3-(4-morpholinopyrido [3',2':4,5] furo [3,2-d] pyrimidin-2-yl)phenol at 10 mg/kg, po measured after 8 hrs by UHPLC-MS analysis; format: ADME, organism-based; conditions: in vivo; summary of the method: as §1
SK-OV-3 = assay: Antiproliferative activity against human SKOV3 cells assessed as reduction in cell viability incubated for 4 days by coulter counter method; format: functional, cell-based; conditions: SK-OV-3, 96 h; summary of the method: as §2
[14] = Drug concentration in ovariectomized nu/nu mouse plasma assessed (3-(4-morpholinopyrido [3',2':4,5] furo [3,2-d] pyrimidin-2-yl)phenyl)boronic acid at 10 mg/kg, ip measured after 24 hrs by UHPLC-MS analysis; format: ADME, organism-based; conditions: in vivo
[15] = Drug concentration in ovariectomized nu/nu mouse plasma assessed (3-(4-morpholinopyrido [3',2':4,5] furo [3,2-d] pyrimidin-2-yl)phenyl)boronic acid at 10 mg/kg, ip measured after 8 hrs by UHPLC-MS analysis; format: ADME, organism-based; conditions: in vivo
[16] = Drug concentration in ovariectomized nu/nu mouse plasma assessed (3-(4-morpholinopyrido [3',2':4,5] furo [3,2-d] pyrimidin-2-yl)phenyl)boronic acid at 10 mg/kg, po measured after 24 hrs by UHPLC-MS analysis; format: ADME, organism-based; conditions: in vivo; summary of the method: as §1
[17] = Stability of compound in cell culture medium assessed as compound hydrolysis measured after 0.5 hrs; format: physicochemical
[18] = Drug concentration in ovariectomized nu/nu mouse plasma assessed 3-(4-morpholinopyrido [3',2':4,5] furo [3,2-d] pyrimidin-2-yl)phenol at 10 mg/kg, po measured after 3 hrs by UHPLC-MS analysis; format: ADME, organism-based; conditions: in vivo; summary of the method: as §1
[19] = Drug concentration in ovariectomized nu/nu mouse plasma assessed (3-(4-morpholinopyrido [3',2':4,5] furo [3,2-d] pyrimidin-2-yl)phenyl)boronic acid at 10 mg/kg, ip measured after 0.5 hrs by UHPLC-MS analysis; format: ADME, organism-based; conditions: in vivo
[20] = AUC (0 to 24 hrs) in ovariectomized nu/nu mouse assessed (3-(4-morpholinopyrido [3',2':4,5] furo [3,2-d] pyrimidin-2-yl)phenyl)boronic acid at 10 mg/kg, po measured upto 24 hrs by UHPLC-MS analysis; format: ADME, organism-based; design: time < 24 hr, dose 10 mg/kg, route oral; conditions: in vivo; summary of the method: as §1
[21] = Stability of compound in cell culture medium assessed as compound hydrolysis measured after 3 hrs; format: physicochemical
[22] = AUC (0 to 24 hrs) in ovariectomized nu/nu mouse assessed 3-(4-morpholinopyrido [3',2':4,5] furo [3,2-d] pyrimidin-2-yl)phenol at 10 mg/kg, po measured upto 24 hrs by UHPLC-MS analysis; format: ADME, organism-based; design: dose 10 mg/kg, time < 24 hr, route oral; conditions: in vivo; summary of the method: as §1
[23] = Drug concentration in ovariectomized nu/nu mouse plasma assessed (3-(4-morpholinopyrido [3',2':4,5] furo [3,2-d] pyrimidin-2-yl)phenyl)boronic acid at 10 mg/kg, po measured after 0.5 hrs by UHPLC-MS analysis; format: ADME, organism-based; conditions: in vivo; summary of the method: as §1

CC1(C)OB(c2cccc(-c3nc(N4CCOCC4)c4oc5ncccc5c4n3)c2)OC1(C)C
Cmax [1]: 709.2 ng/mL | Cmax [2]: 44.5 ng/mL | IC50 (PC-3): 720 nM | Tmax [3]: 0.5 h | Cp [4]: 1 ng/mL | Tmax [5]: 1 h | Cp [6]: 354.2 ng/mL | t1/2 [7]: 9.2 h | Tmax [8]: 1 h | Cp [9]: 1.3 ng/mL | Drug degradation [10]: 0 µM | Cp [11]: 0.7 ng/mL | IC50 (MDA-MB-231): 440 nM | AUC [12]: 400.9 ng·h/mL | Cp [13]: 4.1 ng/mL | IC50 (SK-OV-3): 1330 nM | Cp [14]: 6.5 ng/mL | Cp [15]: 17.2 ng/mL | Cp [16]: 106.4 ng/mL | Drug degradation [17]: 0.04 µM | Cp [18]: 6.5 ng/mL | Cp [19]: 30.6 ng/mL | AUC [20]: 8879.9 ng·h/mL | Drug degradation [21]: 0 µM | AUC [22]: 88.2 ng·h/mL | Cp [23]: 402.8 ng/mL
